In ChEMBL document CHEMBL5029154, “Design, Synthesis, and Biological Evaluation of Organic Nitrite (NO2-) Donors as Potential Anticerebral Ischemia Agents” (J Med Chem, 2021):
Activity calls are given as the source filed them. No cut-off for these calls is given here.

Legend:
[1] = Drug metabolism assessed as nitric oxide release in presence of bovine plasma at 200 uM measured after 1 hr by Griess reagent based assay; assay type: ADME, cell-free, Bos taurus; details: cattle
Cortical neurone [2] = experiment: Neuroprotective activity against in OGD/R-induced Sprague-Dawley rat cortical neuron injury assessed as cell viability pretreated at 1.8 uM for 24 hrs followed by subjected to OGD for 2 hrs measured after 24 hrs under normoxic condition; assay type: functional, tissue-based
Summary of the method: (§1)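 Cortical neurons were isolated from SD rat cortex by enzymatic digestion, plated on poly-lysine in 10% FBS DMEM, and pretreated 24 h at 1.8 μM in basal medium with 2% B27. OGD was run in glucose/FBS-free DMEM under 1% O₂, followed by 24 h reoxygenation in 10% FBS DMEM. Viability was read by MTT; apoptosis was also assessed. Three independent experiments.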

[3] = Stability of the compound under dark condition at 200 uM measured after 24 hrs by HPLC analysis; assay type: physicochemical
[4] = Stability of the compound in pH 7.4 saline assessed as half life at 200 uM measured after 24 hrs by HPLC analysis; assay type: physicochemical; details: saline pH 7.4, pH 7.4
[5] = Stability of the compound in pH 6 phosphate buffer assessed as half life at 200 uM measured after 24 hrs by HPLC analysis; assay type: physicochemical; details: phosphate buffer pH 6, pH 6
[6] = GSH reactivity assessed as reaction rate measured at 4 equiv of GSH upto 24 hrs by HPLC analysis; assay type: ADME
[7] = GSH reactivity assessed as reaction rate measured at 32 equiv of GSH upto 24 hrs by HPLC analysis; assay type: ADME
[8] = Lipo-hydro partition coefficient, logP of compound; assay type: physicochemical; details: octanol/water
[9] = Neuroprotective activity against in OGD/R-induced rat primary cortical neuron apoptosis assessed as viable cells pretreated at 1.8 uM for 24 hrs followed by subjected to OGD for 2 hrs measured after 24 hrs under normoxic condition by PI/FITC-H staining based flow cytometry (reference value: 31.55%); assay type: functional; details: Cortical neurone, read-out: Activity; summary of the method: as §1
[10] = Neuroprotective activity against in OGD/R-induced rat cortical neuron apoptosis assessed as late apoptotic cells pretreated at 1.8 uM for 24 hrs followed by subjected to OGD for 2 hrs measured after 24 hrs under normoxic condition by PI/FITC-H staining based flow cytometry (reference value: 6.31%); assay type: functional, Cortical neurone
Cortical neurone [11] = experiment: Neuroprotective activity against in OGD/R-induced rat cortical neuron cytotoxicity assessed as decrease in cell viability pretreated at 1.8 uM for 24 hrs followed by subjected to OGD for 2 hrs measured after 24 hrs under normoxic condition i n presence of ML385 by MTT assay; assay type: functional, tissue-based; summary of the method: as §1
Cortical neurone [12] = experiment: Effect on Nrf2 mRNA transcript level in OGD/R-induced rat primary cortical neuron pretreated at 1.8 uM for 24 hrs followed by subjected to OGD for 2 hrs measured after 24 hrs under normoxic condition by RT-qPCR analysis; assay type: functional, tissue-based
Summary of the method: (§2)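 Primary rat cortical neurons were pretreated with 1.8 μM compound for 24 h, given 2 h OGD, then 24 h normoxic culture. Nrf2, HO-1 and NQO1 mRNA were measured by RT-qPCR. Cytoplasmic and nuclear protein (30 μg/lane) were blotted for Nrf2, with lamin A and β-actin as references, and quantified by densitometry as the nuclear:cytoplasmic ratio. Three independent experiments, mean ± SD.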

Cortical neurone [13] = experiment: Induction of Nrf2 protein level in OGD/R-induced rat primary cortical neuron pretreated at 1.8 uM for 24 hrs followed by subjected to OGD for 2 hrs measured after 24 hrs under normoxic condition by Western blot analysis; assay type: functional, tissue-based; summary of the method: as §2
Cortical neurone [14] = experiment: Induction of HO-1 mRNA transcript level in OGD/R-induced rat primary cortical neuron pretreated at 1.8 uM for 24 hrs followed by subjected to OGD for 2 hrs measured after 24 hrs under normoxic condition by RT-qPCR analysis; assay type: functional, tissue-based; summary of the method: as §2
Cortical neurone [15] = experiment: Induction of NQO1 mRNA transcript level in OGD/R-induced rat primary cortical neuron pretreated at 1.8 uM for 24 hrs followed by subjected to OGD for 2 hrs measured after 24 hrs under normoxic condition by RT-qPCR analysis; assay type: functional, tissue-based; summary of the method: as §2
Cortical neurone [16] = experiment: Neuroprotective activity against in OGD/R-induced rat cortical neuron cytotoxicity assessed as activation of NO/cGMP/PKG pathway by measuring increase in PKG expression pretreated at 1.8 uM for 24 hrs followed by subjected to OGD for 2 hrs measured after 24 hrs under normoxic condition in presence of NS2028 by Western blot analysis; assay type: functional, tissue-based
Rattus norvegicus [17] = experiment: Neuroprotective activity against middle cerebral artery occlusion-induced ischemia-reperfusion injury Sprague-Dawley rat model assessed as decrease in neurologic deficit scores at 95 to 9500 microg/kg, iv treated immediately reperfusion measured after 24 hrs; assay type: functional, organism-based; details: dose 95-9500 µg/kg
Summary of the method: (§3)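 Male SD rats (12 weeks, 200–220 g; N = 8/group) underwent MCAO under […] (350 mg/kg) using a nylon intraluminal suture for 2 h, then reperfusion. Compound (95, 950 or 9500 μg/kg) was given iv immediately after reperfusion; where used, PTIO 1 mg/kg iv was given 30 min before. At 24 h, blinded scoring covered Longa neurological deficit, TTC infarct area/whole area, and edema from wet/dry brain weight (105 °C, 24 h).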

Rattus norvegicus [18] = experiment: Neuroprotective activity against middle cerebral artery occlusion-induced ischemia-reperfusion injury Sprague-Dawley rat model assessed as decrease in brain infarct volume at 95 to 9500 microg/kg, iv treated immediately reperfusion in presence of PTIO measured after 24 hrs; assay type: functional, organism-based; details: dose 95-9500 µg/kg; summary of the method: as §3
Rattus norvegicus [19] = experiment: Neuroprotective activity against middle cerebral artery occlusion-induced ischemia-reperfusion injury Sprague-Dawley rat model assessed as decrease in cerebral edema degree at 95 to 9500 microg/kg, iv treated immediately reperfusion in presence of PTIO measured after 24 hrs; assay type: functional, organism-based; details: dose 95-9500 µg/kg; summary of the method: as §3
Rattus norvegicus [20] = experiment: In vivo activation of Nrf2 middle cerebral artery occlusion-induced ischemia-reperfusion injury Sprague-Dawley rat model assessed as phosphorylation at 950 microg/kg, iv treated immediately reperfusion measured after 24 hrs; assay type: functional, organism-based; details: dose 950.0 µg/kg
Summary of the method: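 Paraffin sections (3 μm) from MCAO rats were immunostained with anti-phospho-Nrf2 (1:100) and DAB, then scored blinded by average optical density over five fields per sample.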

Rattus norvegicus [21] = experiment: Neuroprotective activity against middle cerebral artery occlusion-induced ischemia-reperfusion injury Sprague-Dawley rat model assessed as increase in HO-1 expression in cerebral ischemic penumbra at 950 microg/kg, iv treated immediately reperfusion measured after 24 hrs; assay type: functional, organism-based; details: dose 950.0 µg/kg
Summary of the method: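 MCAO rat brain paraffin sections (3 μm) were blocked with 10% goat serum and stained by IHC for NQO-1 and HO-1 (1:200) and phospho-Nrf2 (1:100), with DAB detection and rabbit IgG as negative control. Average optical density of positive cells was scored blinded over five fields per sample.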

HUVEC [22] = experiment: Angiogenesis activity in HUVEC cells assessed as increase in tube formation at 1.8 uM measured after 8 hrs by inverted microscopy; assay type: functional, cell-based; details: Homo sapiens
Summary of the method: (§4)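 Early-passage HUVECs (passages 2–6), grown in DMEM with 10% FBS, glutamine, pyruvate and antibiotics, were seeded at 8 × 10⁴ cells/well on Matrigel. They were exposed to vehicle or compound for 8 h at 37 °C, 5% CO₂. Tubes were counted under an inverted microscope.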

HUVEC [23] = experiment: Angiogenesis activity in HUVEC cells assessed as increase in tube formation at 1.8 uM measured after 8 hrs in presence of NS2028 by inverted microscopy; assay type: functional, cell-based; details: Homo sapiens; summary of the method: as §4
Rattus norvegicus [24] = experiment: Neuroprotective activity against middle cerebral artery occlusion-induced ischemia-reperfusion injury Sprague-Dawley rat model assessed as increase in Ki67+ cells in cerebral ischemic penumbra at 95 to 950 microg/kg, iv treated immediately reperfusion measured after 24 hrs in presence of PTIO by immunofluoresence assay; assay type: functional, organism-based; details: dose 95-950 µg/kg

SMILES: O=C(/C(=C/c1ccccc1)C[N+](=O)[O-])c1ccccc1
- Drug metabolism [1]: Metabolite_Detected
- Activity (Cortical neurone [2]): Active
- Stability [3]: Stable
- half-life at 200 µM [4]: 38.5 h
- half-life at 200 µM [5]: 1.1 h
- Activity [6]: 0.0299 h⁻¹
- Activity [7]: 0.056 h⁻¹
- logP [8]: 0.54
- viability at 1.8 µM [9]: 69.8%
- Activity [10]: 1.72%
- Activity (Cortical neurone [11]): Active
- Activity (Cortical neurone [12]): inactive
- Activity (Cortical neurone [13]): Active
- Activity (Cortical neurone [14]): Active
- Activity (Cortical neurone [15]): Active
- Activity (Cortical neurone [16]): inactive
- Activity (Rattus norvegicus [17]): Active
- Activity (Rattus norvegicus [18]): inactive
- Activity (Rattus norvegicus [19]): inactive
- Activity (Rattus norvegicus [20]): Active
- Activity (Rattus norvegicus [21]): Active
- Activity (HUVEC [22]): Active
- Activity (HUVEC [23]): inactive
- Activity (Rattus norvegicus [24]): inactive
